Molecules are shown by their SMILES. Bounds are passed on as bounds.

For 11 molecules, IC50 results are on record in ChEMBL document CHEMBL1146238, “Prenylated xanthones from the root bark of Cudrania tricuspidata” (J Nat Prod, 2007).

For the test, the target named is T1, Amine oxidase [flavin-containing] A (Mus musculus, UniProt Q64133).
T1 sequence (Q64133 whole entry): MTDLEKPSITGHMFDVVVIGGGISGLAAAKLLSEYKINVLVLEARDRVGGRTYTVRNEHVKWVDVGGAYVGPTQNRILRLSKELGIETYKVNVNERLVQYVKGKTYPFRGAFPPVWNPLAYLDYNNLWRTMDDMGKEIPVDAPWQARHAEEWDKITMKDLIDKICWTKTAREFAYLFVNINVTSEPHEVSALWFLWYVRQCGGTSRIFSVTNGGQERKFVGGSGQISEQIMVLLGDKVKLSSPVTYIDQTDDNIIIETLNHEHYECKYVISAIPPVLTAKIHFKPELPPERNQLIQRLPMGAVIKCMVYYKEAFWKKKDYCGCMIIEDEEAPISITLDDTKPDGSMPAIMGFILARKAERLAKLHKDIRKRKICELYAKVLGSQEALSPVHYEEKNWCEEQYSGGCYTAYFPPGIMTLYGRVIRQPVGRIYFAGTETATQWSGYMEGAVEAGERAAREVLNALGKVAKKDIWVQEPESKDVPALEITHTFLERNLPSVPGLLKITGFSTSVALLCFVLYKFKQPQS
Briefly: Inhibition at monoamine oxidase in mouse brain. It counts as tissue-based. In outline: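 Enzyme source: mouse brain mitochondrial fraction. Substrate kynuramine, with MAO converting it to 4-hydroxyquinoline. That product is read fluorometrically at excitation 315 nm and emission 380 nm. Compounds go in as DMSO solutions, with DMSO kept below 3%. Iproniazid serves as the positive control. Result reported as IC50.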
Turning to `CC(C)=CCc1c(O)c(O)cc2oc3c4c(cc(O)c3c(=O)c12)OC(C)C4(C)C` (stereo unspecified) [CUDRATRICUSXANTHONE J], the IC50 was above 150 µM.
`C=CC(C)(C)c1c(O)cc(O)c2c(=O)c3cc(O)c(O)cc3oc12` [CUDRATRICUSXANTHONE L]: the IC50 is above 150 µM.
For `CC(C)=CCc1c(O)cc2c(c1O)C(=O)C[C@@H](c1cc3c(cc1O)OC(C)(C)C=C3)O2` [CUDRAFLAVANONE A], the IC50 worked out at 89.7 µM.
The result for `C=CC(C)(C)c1c(O)cc(O)c2c(=O)c3c(CCC(C)(C)O)c(O)c(O)cc3oc12` [CUDRATRICUSXANTHONE M] reads above 150 µM.
`C=CC(C)(C)c1c(O)cc2oc3c4c(c(O)cc3c(=O)c2c1O)OC(C)(C)C=C4` [ISOCUDRAXANTHONE K] came in with an IC50 above 150 µM.
In turn, `COc1c(CC=C(C)C)c(O)c2c(=O)c3cc(O)c(O)cc3oc2c1CC=C(C)C` [CUDRATRICUSXANTHONE K] registered an IC50 above 150 µM.
The molecule `C=CC(C)(C)c1c(O)cc2oc3c(CC=C(C)C)c(O)c(O)cc3c(=O)c2c1O` [CUDRAXANTHONE L] came in with an IC50 above 150 µM.
The value for `CC(C)=CCc1c(-c2ccc(O)cc2O)oc2cc3c(c(O)c2c1=O)C=CC(C)(C)O3` [CUDRAFLAVONE B] was 80 µM; that for `C=CC(C)(C)c1c(O)cc(O)c2c(=O)c3c(CC=C(C)C)c(O)c(O)cc3oc12` [CUDRATRICUSXANTHONE A] was 88.3 µM; that for `C=CC(C)(C)c1c(O)cc(O)c2c(=O)c3c(CC=C(C)C)c(OC)c(O)cc3oc12` [CUDRAXANTHONE C] was above 150 µM.
`CC(C)=CC1Oc2cc(O)ccc2-c2oc3cc4c(c(O)c3c(=O)c21)C=CC(C)(C)O4` (stereo unspecified) [CUDRAFLAVONE A] yielded an IC50 above 150 µM.

A word on the IC50: it is the concentration that inhibits the measured activity by half.
